{
  "source": "paper PMC4130904",
  "about": "(The Prostate, 2014)",
  "key": {"[1]": {"test": "Hydrolysis of prodrugs in mouse plasma ex vivo", "assay_type": "in vitro ADME", "conditions": "100 µM prodrug, 37°C, 24 hrs", "method_in_brief": "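Plasma was taken by intra-cardiac puncture from fully anesthetized mice. Prodrugs were added at 100 µM final and incubated at 37°C for 24 hrs with shaking. Active drug (A-, S-, E-12ADT) was measured by LCMS at 0 and 24hrs.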"}, "[2]": {"test": "Plasma pharmacokinetics of prodrugs and active drug after IV dosing", "assay_type": "in vivo, mouse", "method_in_brief": "(§1)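 Mice were dosed IV and bled by cardiac puncture under anesthesia to give heparinized plasma; naive-mouse plasma served as control, and tissues and tumors were harvested. Samples were deproteinated in acetonitrile with 0.1% FA, with L12ADT at 1 µM as internal standard. Calibration standards ran 100pM–100 µM. Samples were analysed by reversed-phase LCMS (positive-mode MRM). Terminal t1/2 came from the terminal slope of log-linear concentration–time plots.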"}, "[3]": {"test": "Tumor pharmacokinetics of prodrug activation in MCF-7 xenografts", "assay_type": "in vivo, mouse", "method_in_brief": "as §1"}, "[4]": {"conditions": "cited from earlier work"}, "[5]": {"system": "LNCaP human prostate cancer xenografts", "test": "LNCaP xenograft efficacy study, comparison to docetaxel", "assay_type": "in vivo, mouse", "conditions": "prodrug 10 nmoles IV days 0, 1, 2; docetaxel 12 mg/kg/dose IV days 0, 3, 6", "method_in_brief": "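Six-week-old male nude mice (n = 10/group) received subcutaneous rear-flank injections of LNCaP cells at 2.0 × 10⁶ per 100 µL of 60% Matrigel in HBSS. Prodrug was given IV at 6.8 mg/kg/dose (10 nmoles) on days 0, 1, 2. Docetaxel was given IV at 12 mg/kg/dose […] on days 0, 3, 6 for one cycle. Tumor volume (0.5236 × L × W × H) was measured weekly by calipers, and body weight was tracked.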"}, "[6]": {"test": "Body weight loss in treated LNCaP xenograft-bearing mice", "assay_type": "in vivo, mouse"}, "FAP": {"target": "T1, FAP (Homo sapiens, UniProt Q12884)", "T1 sequence (Q12884 26-760 limits assumed)": "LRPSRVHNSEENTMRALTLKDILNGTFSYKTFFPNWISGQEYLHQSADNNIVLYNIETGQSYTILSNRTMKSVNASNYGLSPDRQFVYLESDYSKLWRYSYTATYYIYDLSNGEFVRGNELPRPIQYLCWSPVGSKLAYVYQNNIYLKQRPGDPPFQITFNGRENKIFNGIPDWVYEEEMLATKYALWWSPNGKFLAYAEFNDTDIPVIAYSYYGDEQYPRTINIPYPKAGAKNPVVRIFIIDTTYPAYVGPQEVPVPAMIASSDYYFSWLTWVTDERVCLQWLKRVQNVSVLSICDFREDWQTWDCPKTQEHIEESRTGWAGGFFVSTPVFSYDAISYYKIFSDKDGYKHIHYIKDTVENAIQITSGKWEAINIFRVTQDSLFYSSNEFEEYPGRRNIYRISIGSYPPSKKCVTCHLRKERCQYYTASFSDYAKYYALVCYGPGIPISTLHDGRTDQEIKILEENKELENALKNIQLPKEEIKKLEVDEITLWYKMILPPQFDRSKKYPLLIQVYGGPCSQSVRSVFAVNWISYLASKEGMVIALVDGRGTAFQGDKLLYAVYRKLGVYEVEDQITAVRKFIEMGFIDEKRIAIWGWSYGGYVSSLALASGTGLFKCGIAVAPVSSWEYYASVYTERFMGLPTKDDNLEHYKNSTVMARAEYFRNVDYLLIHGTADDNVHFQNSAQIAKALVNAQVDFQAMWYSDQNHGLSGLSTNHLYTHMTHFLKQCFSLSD", "test": "FAP-mediated hydrolysis of prodrugs ex vivo", "assay_type": "biochemical", "method_in_brief": "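Recombinant FAP was expressed in Schneider's S2 cells and purified from the culture supernatant. Prodrugs at […] were held in FAP buffer (100mM NaCl, 100mM Tris, pH 7.8) with 10% DMSO, with or without 200nM FAP, at 37°C for 24hrs with shaking. Active drug (A-, S-, E-12ADT) was measured by LCMS at 0, 4 and 24hrs.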"}},
  "note": "Several values for one entry are separate records, joined by “and”; a condition that tells them apart may be missing. Equal entries are not always repeated. Non-standard residues stand in square brackets, D forms with d. Residues, ends and D or L forms follow the SMILES beside them. No end group written: not given here. *: point of attachment. X1 = C/C=C(/C)C(=O)O[C@H]1C(C)=C2[C@H]([C@@H]1OC(=O)CCCCCCC)[C@@](C)(OC(C)=O)C[C@H](OC(=O)CCCCCCCCCCCN*)[C@@]1(O)[C@H]2OC(=O)[C@@]1(C)O; A12ADT = thapsigargin analog A12ADT",
  "data": [
    {"compound": "C/C=C(/C)C(=O)O[C@H]1C(C)=C2[C@H]([C@@H]1OC(=O)CCCCCCC)[C@@](C)(OC(C)=O)C[C@H](OC(=O)CCCCCCCCCCCNC(=O)[C@H](CO)NC(=O)[C@H]1CCCN1C(=O)CNC(=O)[C@@H](NC(=O)[C@H](CCC(=O)O)NC(=O)CNC(=O)[C@H](CCCNC(=N)N)NC(=O)[C@@H](N)CCC(=O)O)[C@@H](C)O)[C@@]1(O)[C@H]2OC(=O)[C@@]1(C)O", "note": "[ERGETGp-S12ADT] (H-ERGETG[dP]S-X1; N-terminus assumed)", "values": [
      {"measurement": "active drug generation in mouse plasma ex vivo", "setting": "[1]", "result": "no active drug generated"},
      {"measurement": "12ADT levels in mouse plasma as part of total administered dose", "setting": "[2]; in vivo after IV dosing", "result": "< 0.01", "unit": "%"},
      {"measurement": "Cmax", "setting": "[2]; mouse, plasma, iv", "result": "35 to 40", "unit": "µM"},
      {"measurement": "Tmax", "setting": "[2]; mouse, plasma, iv", "result": "≤ 1", "unit": "h"},
      {"measurement": "half-life", "setting": "[2]; mouse, plasma, iv, half-life (t1/2) in mouse plasma, full-length prodrug, single IV dose", "result": "4 to 5", "unit": "h"},
      {"measurement": "clearance from circulation", "setting": "[2]; single IV dose", "result": "almost entirely cleared from circulation by 24 hrs"},
      {"measurement": "active species detectable in tumors", "setting": "[3]", "result": "only 12ADT is detectable"},
      {"measurement": "total active drug concentration in tumor, fold lower than from ERGETGP-S12ADT", "setting": "[3]", "result": "~ 7 fold"}
    ]},
    {"compound": "C/C=C(/C)C(=O)O[C@H]1C(C)=C2[C@H]([C@@H]1OC(=O)CCCCCCC)[C@@](C)(OC(C)=O)C[C@H](OC(=O)CCC)[C@@]1(O)[C@H]2OC(=O)[C@@]1(C)O", "note": "[TG, Thapsigargin]", "values": [
      {"measurement": "therapeutic benefit at the maximally-tolerated dose (MTD)", "setting": "[4]", "result": "no therapeutic benefit"}
    ]},
    {"compound": "CC(=O)O[C@@]12CO[C@@H]1C[C@H](O)[C@@]1(C)C(=O)[C@H](O)C3=C(C)[C@@H](OC(=O)[C@H](O)[C@@H](NC(=O)OC(C)(C)C)c4ccccc4)C[C@@](O)([C@@H](OC(=O)c4ccccc4)[C@H]21)C3(C)C", "note": "[docetaxel]", "values": [
      {"measurement": "anti-tumor effect against LNCaP xenografts", "setting": "[5]", "result": "comparable anti-tumor effect"},
      {"measurement": "recovery of body weight", "setting": "[6]; over the course of the experiment", "result": "did not recover"},
      {"measurement": "total body weight lost following therapy", "setting": "[6]; prodrug IV days 0, 1, 2, docetaxel IV days 0, 3, 6", "result": "~ 30% and 30%"}
    ]},
    {"compound": "ASGPAGP-A12ADT: FAP-activated prodrug: peptide ASGPAGP coupled to thapsigargin analog A12ADT", "values": [
      {"measurement": "active drug (S- or A12ADT) released in the presence of FAP", "setting": "FAP; 200nM FAP, FAP buffer pH 7.8, 37°C, up to 24hrs, LCMS", "result": 2, "unit": "µM"},
      {"measurement": "stability in the absence of FAP", "setting": "FAP; FAP buffer without FAP, data not shown", "result": "completely stable"}
    ]}
  ]
}
